Measured values reported in ChEMBL document CHEMBL3872205, “Design, synthesis and evaluation of novel potent angiotensin II receptor 1 antagonists” (Eur J Med Chem, 2016).

Legend:
[1] = system: Rattus norvegicus; test: Toxicity in rat model assessed as effect on heart rate at 10 to 15 mg/kg, po up to 24 hrs; format: organism-based; settings: in vivo
[2] = Displacement of 125I-Ang2 from AT1 receptor in SPF Sprague-Dawley rat vascular smooth muscle cell membranes after 150 mins by gamma counting method
Outline: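 Primary aortic VSMCs from SPF Sprague-Dawley rats, obtained by explant culture in DMEM/10% FBS and identified by SM α-actin staining; passages 3–6. Whole cells (10^6/well) incubated with 125I-Ang II (diluted to 0.2 nM) and compound at final 10^-12–10^-6 M, 4 °C for 150 min. Washed, lysed in 0.1 M NaOH, γ-counted. IC50 from nonlinear fit of competition curves.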

[3] = system: Rattus norvegicus; test: Antihypertensive activity in spontaneous hypertensive rat model assessed as reduction in mean blood pressure at 10 mg/kg, po after 4 hrs; format: functional
Outline: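 Male SHRs (250 ± 20 g) were randomized, 6 per group. Compound was suspended in 0.5% sodium carboxymethyl cellulose and given orally; vehicle-only negative control. Mean blood pressure was calculated as (SBP − DBP)/3 + DBP from systolic and diastolic readings over the time course. Data are mean ± SD, with p < 0.05 taken as significant.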

[4] = AUC (0 to 72 hrs) in Wistar rat plasma at 15 mg/kg, po by HPLC analysis; format: ADME, organism-based; set-up: dose 15 mg/kg, time < 72 hr, route oral
Outline: (§1)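 Male Wistar rats (180 ± 20 g, n = 6 per group) got one oral dose. Heparinized blood was taken by retro-orbital puncture before dosing and at 0.5–72 h. Plasma was spun at 4000 × g, 4 °C, 10 min, spiked with internal standard and protein-precipitated with acetonitrile. Analysis was reverse-phase C18 HPLC (0.02 mol/L KH2PO4 55%/acetonitrile 45%, 1.0 mL/min). Calibration used 0.1–10 µg/mL, peak-height ratio, weighting concentration^-2.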

[5] = AUC (0 to infinity) in Wistar rat plasma at 10 mg/kg, po by HPLC analysis; format: ADME, organism-based; set-up: dose 10 mg/kg, route oral, time infinity; outline: as §1
[6] = MRT (0 to 72 hrs) in Wistar rat plasma at 10 mg/kg, po by HPLC analysis; format: ADME, organism-based
Outline: (§2)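 Male Wistar rats (180 ± 20 g), 6 per dose group, each given a single oral dose. Blood was drawn by retro-orbital puncture into heparin at predose and at 0.5, 1, 2, 4, 6, 8, 12, 24, 48 and 72 h, then spun at 4000 × g and 4 °C. Plasma with internal standard was acetonitrile-precipitated, filtered and run on reverse-phase C18 HPLC (0.02 mol/L KH2PO4 55% / acetonitrile 45%, 1.0 mL/min). Calibration standards were 0.1–10 µg/mL, fitted by peak-height ratio with 1/conc² weighting.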

[7] = MRT (0 to infinity) in Wistar rat plasma at 30 mg/kg, po by HPLC analysis; format: ADME, organism-based; outline: as §2
[8] = Cmax in Wistar rat plasma at 30 mg/kg, po by HPLC analysis; format: ADME, organism-based; set-up: dose 30 mg/kg, route oral
[9] = MRT (0 to infinity) in Wistar rat Heart at 10 mg/kg, po by HPLC analysis; format: ADME, organism-based
Outline: (§3)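 Male Wistar rats (180 ± 20 g) received a single oral dose of 10, 15 or 30 mg/kg. Tissues were collected at 0, 0.5, 1, 2, 4, 6, 8, 12, 24, 48 and 72 h (n = 6 per point). Samples of 0.25 g were rinsed, then homogenized in saline (0.25 g/1 mL) and centrifuged at 10,000 × g. Supernatant was methanol-extracted, dried under nitrogen at 50 °C and reconstituted in methanol. Analysis was by C18 HPLC (acetonitrile 60% / water 40%, 1.0 mL/min).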

[10] = Cmax in Wistar rat heart at 10 mg/kg, po by HPLC analysis; format: ADME, organism-based; set-up: dose 10 mg/kg, route oral
Outline: (§4)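 Tissue distribution in male Wistar rats given oral 10, 15 or 30 mg/kg; heart, liver, spleen, lung, kidney and brain collected predose and 0.5–72 h post-dose (n = 6 per time). Tissue rinsed in saline, homogenised 0.25 g/1 mL saline, methanol extraction, dried under nitrogen, reconstituted in methanol. Analysis by reverse-phase C18 HPLC, acetonitrile/water 60:40, 1.0 mL/min, ambient temperature.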

[11] = Cmax in Wistar rat heart at 30 mg/kg, po by HPLC analysis; format: ADME, organism-based; set-up: dose 30 mg/kg, route oral; outline: as §4
[12] = AUC (0 to infinity) in Wistar rat liver at 15 mg/kg, po by HPLC analysis; format: ADME, organism-based; set-up: dose 15 mg/kg, route oral, time infinity
Outline: (§5)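 Wistar rats (180 ± 20 g) were dosed orally at 10, 15 or 30 mg/kg. Heart, liver, spleen, lung, kidney and brain were collected at 0–72 h (n = 6 per point). Tissue was rinsed, blotted and homogenized in saline (0.25 g/1 mL), then spun at 10,000 × g. Supernatant was methanol-extracted, dried under nitrogen at 50 °C, reconstituted in methanol and run on C18 HPLC (acetonitrile 60%/water 40%, 1.0 mL/min).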

[13] = AUC (0 to infinity) in Wistar rat liver at 30 mg/kg, po by HPLC analysis; format: ADME, organism-based; set-up: dose 30 mg/kg, time infinity, route oral; outline: as §5
[14] = MRT (0 to 72 hrs) in Wistar rat liver at 10 mg/kg, po by HPLC analysis; format: ADME, organism-based; outline: as §4
[15] = MRT (0 to 72 hrs) in Wistar rat liver at 15 mg/kg, po by HPLC analysis; format: ADME, organism-based; outline: as §3
[16] = MRT (0 to infinity) in Wistar rat liver at 15 mg/kg, po by HPLC analysis; format: ADME, organism-based; outline: as §3
[17] = Half life in Wistar rat liver at 15 mg/kg, po by HPLC analysis; format: ADME, organism-based; outline: as §4
[18] = Cmax in Wistar rat liver at 15 mg/kg, po by HPLC analysis; format: ADME, organism-based; set-up: dose 15 mg/kg, route oral; outline: as §4
[19] = AUC (0 to 72 hrs) in Wistar rat spleen at 15 mg/kg, po by HPLC analysis; format: ADME, organism-based; set-up: dose 15 mg/kg, time < 72 hr, route oral; outline: as §5
[20] = MRT (0 to 72 hrs) in Wistar rat spleen at 10 mg/kg, po by HPLC analysis; format: ADME, organism-based; outline: as §3
[21] = AUC (0 to infinity) in Wistar rat lung at 10 mg/kg, po by HPLC analysis; format: ADME, organism-based; set-up: dose 10 mg/kg, time infinity, route oral; outline: as §5
[22] = MRT (0 to infinity) in Wistar rat lung at 10 mg/kg, po by HPLC analysis; format: ADME, organism-based; outline: as §3
[23] = Half life in Wistar rat lung at 10 mg/kg, po by HPLC analysis; format: ADME, organism-based; outline: as §4
[24] = MRT (0 to 72 hrs) in Wistar rat kidney at 15 mg/kg, po by HPLC analysis; format: ADME, organism-based; outline: as §4
[25] = Half life in Wistar rat kidney at 30 mg/kg, po by HPLC analysis; format: ADME, organism-based; outline: as §4
[26] = AUC (0 to 72 hrs) in Wistar rat brain at 15 mg/kg, po by HPLC analysis; format: ADME, organism-based; set-up: dose 15 mg/kg, time < 72 hr, route oral; outline: as §5
[27] = MRT (0 to infinity) in Wistar rat brain at 15 mg/kg, po by HPLC analysis; format: ADME, organism-based; outline: as §3
[28] = MRT (0 to infinity) in Wistar rat brain at 30 mg/kg, po by HPLC analysis; format: ADME, organism-based; outline: as §3
[29] = Tmax in Wistar rat brain at 30 mg/kg, po by HPLC analysis; format: ADME, organism-based; outline: as §3
[30] = system: Mus musculus; test: Toxicity in ICR mouse assessed as untoward reaction at 1200 mg/kg, po after 2 weeks; format: organism-based; settings: in vivo, 336 h

## CCCCC1=NC2(CCCC2)C(=O)N1Cc1ccc2c(ccn2-c2ccccc2-c2nnn[nH]2)c1
[1]
  Activity: Non-Toxic
[2]
  IC50: 1.26 nM
  Ki: 0.91 nM
[3]
  Activity: 28.39 mmHg
[4]
  AUC(0-t) at 72 h: 26500 ng·h/mL
[5]
  AUC(0-inf): 6690 ng·h/mL
[6]
  MRT last: 7.87 h
[7]
  MRT inf: 16.1 h
[8]
  Cmax: 5760 ng/mL
[9]
  MRT inf: 12 h
[10]
  Cmax: 105 ng/mL
[11]
  Cmax: 401 ng/mL
[12]
  AUC(0-inf): 23500 ng·h/mL
[13]
  AUC(0-inf): 15600 ng·h/mL
[14]
  MRT last: 4.93 h
[15]
  MRT last: 4.77 h
[16]
  MRT inf: 4.77 h
[17]
  half-life: 1.8 h
[18]
  Cmax: 1230 ng/mL
[19]
  AUC(0-t) at 72 h: 11900 ng·h/mL
[20]
  MRT last: 20.2 h
[21]
  AUC(0-inf): 745 ng·h/mL
[22]
  MRT inf: 10.6 h
[23]
  half-life: 3.04 h
[24]
  MRT last: 19.4 h
[25]
  half-life: 22.4 h
[26]
  AUC(0-t) at 72 h: 1180 ng·h/mL
[27]
  MRT inf: 11.6 h
[28]
  MRT inf: 9.02 h
[29]
  Tmax: 5.83 h
[30]
  Activity: Non-Toxic
